Assay results: ChEMBL document CHEMBL4368937, “Design, synthesis and biological evaluation of low molecular weight CXCR4 ligands” (Bioorg Med Chem, 2019)

Key:
[1] = target: T1, C-X-C chemokine receptor type 4 (Homo sapiens, UniProt P61073); assay: Competitive inhibition of TAMRAAc-TZ14011 binding to CXCR4 (unknown origin) expressed in CHO cells at 1 uM in absence of ZnCl2 by NanoBRET assay relative to control; format: cell-based
Outline: (§1)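 Single-point competition in CHO cells stably expressing N-terminally Nluc-tagged CXCR4 (5 x 10^4 cells, seeded 24 h earlier at 37 °C, 5% CO2, medium then replaced with OptiMEM). Cells were incubated with 10 nM TAMRA-Ac-TZ14011 plus 1 µM compound, without or with 10 µM ZnCl2 (10 eq), for 1 h at 25 °C. Furimazine was added and BRET read as acceptor (>610 nm) over donor (460 nm). Inhibition is relative to no compound and to excess Ac-TZ14011; mean ± SEM, n = 3.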

[2] = Cytotoxicity against human MT4 cells in absence of ZnCl2; format: cell-based
[3] = target: T1, C-X-C chemokine receptor type 4; assay: Competitive inhibition of [125I]-CXCL12 binding to CXCR4 in human Jurkat cells at 1 uM in presence of ZnCl2 after 2 hrs by gamma counting analysis relative to control; format: cell-based
[4] = target: T1, C-X-C chemokine receptor type 4; assay: Competitive inhibition of TAMRAAc-TZ14011 binding to CXCR4 (unknown origin) expressed in CHO cells at 1 uM in presence of ZnCl2 by NanoBRET assay relative to control; format: cell-based; outline: as §1
[5] = target: T1, C-X-C chemokine receptor type 4; assay: Competitive inhibition of [125I]-CXCL12 binding to CXCR4 in human Jurkat cells at 1 uM in absence of ZnCl2 after 2 hrs by gamma counting analysis relative to control; format: cell-based
[6] = tested on: Human immunodeficiency virus 1; assay: Antiviral activity against X4 tropic HIV-1 NL4-3 infected in human MT4 cells assessed as protection against virus-induced cytopathic effect in absence of ZnCl2 after 5 days by MTT assay; format: functional, organism-based; conditions: Human immunodeficiency virus 1, NL4-3, MT4, 120 h
Outline: (§2)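 Protection of MT-4 cells from X4 HIV-1 NL4-3 cytopathicity. Infected cells (MOI 0.001, 2.0 × 10^4 cells/well) received graded compound concentrations, without or with ZnCl2 (10 eq), for 5 days at 37 °C. Viable cells were counted by MTT. EC50 is the concentration giving 50% protection; mean of at least three independent experiments.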

[7] = tested on: Human immunodeficiency virus 1; assay: Antiviral activity against R5 tropic HIV-1 NL(AD8) infected in human MT4 cells assessed as protection against virus-induced cytopathic effect at 10 uM in presence of ZnCl2 after 5 days by MTT assay; format: functional; conditions: Human immunodeficiency virus 1, NL(AD8), MT4, 120 h
[8] = tested on: Human immunodeficiency virus 1; assay: Antiviral activity against X4 tropic HIV-1 NL4-3 infected in human MT4 cells assessed as protection against virus-induced cytopathic effect in presence of ZnCl2 after 5 days by MTT assay; format: functional, organism-based; conditions: Human immunodeficiency virus 1, NL4-3, MT4, 120 h; outline: as §2
[9] = tested on: Human immunodeficiency virus 1; assay: Antiviral activity against R5 tropic HIV-1 NL(AD8) infected in human MT4 cells assessed as protection against virus-induced cytopathic effect at 10 uM in absence of ZnCl2 after 5 days by MTT assay; format: functional; conditions: Human immunodeficiency virus 1, NL(AD8), MT4, 120 h
[10] = target: T1, C-X-C chemokine receptor type 4; assay: Competitive inhibition of TAMRAAc-TZ14011 binding to CXCR4 (unknown origin) expressed in CHO cells in presence of ZnCl2 by NanoBRET assay relative to control; format: cell-based
Outline: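 Cells were incubated with 10 nM TAMRA-Ac-TZ14011 and compound plus ZnCl2 (10 eq). Furimazine was added and BRET ratio taken as >610 nm over 460 nm emission. Inhibition is scaled between no compound and excess Ac-TZ14011.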

T1 sequence (P61073 whole entry): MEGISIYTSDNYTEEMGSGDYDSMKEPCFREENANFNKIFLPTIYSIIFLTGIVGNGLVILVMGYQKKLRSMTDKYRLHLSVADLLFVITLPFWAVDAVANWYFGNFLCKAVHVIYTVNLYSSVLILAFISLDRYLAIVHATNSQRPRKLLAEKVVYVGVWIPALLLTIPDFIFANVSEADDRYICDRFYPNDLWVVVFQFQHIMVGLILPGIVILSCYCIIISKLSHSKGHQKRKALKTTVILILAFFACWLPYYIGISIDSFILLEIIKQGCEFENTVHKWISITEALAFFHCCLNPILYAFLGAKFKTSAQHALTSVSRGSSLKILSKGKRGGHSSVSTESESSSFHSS

SMILES	inhibition [1]	CC50 [2]	inhibition [3]	inhibition [4]	inhibition [5]	EC50 [6]	inhibition at 10 µM [7]	EC50 [8]	inhibition at 10 µM [9]	IC50 [10]
c1ccc(CN(Cc2cccc(-c3ccccc3CN3CCCNCCNCCCNCC3)c2)Cc2ccccn2)nc1	44.4%	> 10000 nM	116%	83.1%	46.1%	4200 nM	< 30%	1100 nM	< 30%	–
c1ccc(CN(Cc2ccnc(-c3ccc(CN4CCCNCCNCCCNCC4)cc3)c2)Cc2ccccn2)nc1	79.7%	> 10000 nM	89.7%	92.6%	39.2%	140 nM	< 30%	45 nM	< 30%	–
c1ccc(CN(Cc2ccc(-c3ccc(CN4CCCNCCNCCCNCC4)cn3)nc2)Cc2ccccn2)nc1	75.3%	> 10000 nM	98.7%	94.4%	68.6%	680 nM	< 30%	900 nM	< 30%	–
c1ccc(CN(Cc2ccc3ccc(CN4CCCNCCNCCCNCC4)cc3c2)Cc2ccccn2)nc1	82.1%	> 10000 nM	87.5%	84.8%	83.5%	790 nM	< 30%	1100 nM	< 30%	–
c1ccc(CN(Cc2ccc3c(c2)-c2cc(CN4CCCNCCNCCCNCC4)ccc2OCCCCO3)Cc2ccccn2)nc1	54.5%	> 10000 nM	78.4%	78.9%	57.3%	670 nM	< 30%	280 nM	< 30%	–
c1ccc(CN(Cc2ccnc(-c3cc(CN4CCCNCCNCCCNCC4)ccn3)c2)Cc2ccccn2)nc1	88.5%	> 10000 nM	99.2%	92.2%	100%	920 nM	< 30%	200 nM	< 30%	–
c1ccc(CN(Cc2ccc3c(c2)-c2cc(CN4CCCNCCNCCCNCC4)ccc2OCCO3)Cc2ccccn2)nc1	47.8%	> 10000 nM	119%	89%	48.7%	1900 nM	< 30%	970 nM	< 30%	–
c1ccc(CN(Cc2ccc(-c3ccccc3CN3CCCNCCNCCCNCC3)cc2)Cc2ccccn2)nc1	52.6%	> 10000 nM	91.6%	83.1%	54.9%	40 nM	58%	21 nM	< 30%	5.7 nM
c1ccc(CN(Cc2ccc3c(c2)-c2cc(CN4CCCNCCNCCCNCC4)ccc2OCO3)Cc2ccccn2)nc1	43.5%	> 10000 nM	95.6%	88.5%	54.4%	800 nM	< 30%	870 nM	< 30%	–
c1ccc(CN(Cc2ccc(-c3cccc(CN4CCCNCCNCCCNCC4)c3)cc2)Cc2ccccn2)nc1	89.7%	> 10000 nM	101%	78.2%	10.9%	800 nM	< 30%	1100 nM	< 30%	–
c1ccc(CN(Cc2ccccn2)Cc2ccccc2-c2cccc(CN3CCCNCCNCCCNCC3)c2)nc1	56%	> 10000 nM	100%	102%	41.9%	40 nM	< 30%	13 nM	< 30%	7.9 nM
c1ccc(CN(Cc2ccccn2)Cc2ccccc2-c2ccccc2CN2CCCNCCNCCCNCC2)nc1	79.8%	> 10000 nM	74.1%	99%	90.4%	1000 nM	< 30%	5800 nM	< 30%	–
c1ccc(CN(Cc2ccccn2)Cc2ccccc2-c2ccc(CN3CCCNCCNCCCNCC3)cc2)nc1	64.6%	> 10000 nM	84.1%	87.5%	79.9%	2600 nM	< 30%	890 nM	< 30%	–
c1ccc(CN(Cc2cccc(-c3ccc(CN4CCCNCCNCCCNCC4)cc3)c2)Cc2ccccn2)nc1	35.6%	> 10000 nM	119%	105%	38.3%	3100 nM	< 30%	1000 nM	< 30%	–
c1ccc(CN(Cc2ccc(-c3ccc(CN4CCCNCCNCCCNCC4)cc3)cc2)Cc2ccccn2)nc1	51.1%	4800 nM	85.5%	87.9%	33.9%	780 nM	< 30%	1000 nM	< 30%	–
c1ccc(CN(Cc2ccc(-c3ncccc3CN3CCCNCCNCCCNCC3)cc2)Cc2ccccn2)nc1	31.9%	> 10000 nM	88.5%	93.9%	41.4%	110 nM	< 30%	61 nM	< 30%	4.5 nM
c1ccc(CN(Cc2ccnc(-c3cccc(CN4CCCNCCNCCCNCC4)c3)c2)Cc2ccccn2)nc1	47.6%	> 10000 nM	84.7%	93.4%	63%	170 nM	< 30%	28 nM	< 30%	3.5 nM
c1ccc(CN(Cc2cccc(-c3cccc(CN4CCCNCCNCCCNCC4)c3)c2)Cc2ccccn2)nc1	40.4%	> 10000 nM	105%	88.4%	46.6%	750 nM	< 30%	980 nM	< 30%	–
c1ccc(CN(Cc2ccc3nc(CN4CCCNCCNCCCNCC4)ccc3c2)Cc2ccccn2)nc1	81.1%	> 10000 nM	110%	101%	81%	> 970 nM	–	5500 nM	–	–
c1ccc(CN(Cc2ccc(-c3ccc(CN4CCCNCCNCCCNCC4)cc3)nc2)Cc2ccccn2)nc1	89.1%	> 10000 nM	105%	102%	27%	590 nM	< 30%	130 nM	< 30%	–
c1ccc(CN(Cc2ccc3c(c2)-c2cc(CN4CCCNCCNCCCNCC4)ccc2OCCCO3)Cc2ccccn2)nc1	50.4%	> 10000 nM	97.1%	81.8%	32.5%	580 nM	< 30%	300 nM	< 30%	–
